Only some compounds are listed: those with a hit (about 3.1% of all), similar ones and a draw of the others.
rRNA inh HTS: reduced GFP signal of wild-type E. coli, primary screen, bacterial rRNA inhibitor project, GFP/RFP fluorescence, OD600, single point. 350,000 compounds, 1.6% hits. GFP signal change (wild-type ribosome), % (no concentration beside the values). E. coli WT GFP vs humanized-ribosome RFP mutants, 24 h; stronger effect = lower value; DMSO median 0, no signal -100. AID 720706, 2013;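 active = significant combined selectivity score with lowered wild-type GFP, culture density cut under 30%, mutant RFP and density less affected; inactive = any of these conditions unmet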
Cneo AK release: Cryptococcus neoformans cell lysis inducers, primary screen, AK release luminescence, single concentration; C. neoformans lysis, adenylate kinase release luminescence, 4 h; normalised: neutral wells 0, clomiphene wells 100; lysis activity, % at 15 µM; 360,000 compounds, 0.2% hits; AID 651654, 2012;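 active = mean lysis activity across replicates of at least 80%, whatever share of replicates individually reach that level; inactive = mean lysis activity below 80%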
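Material: C. neoformans cells | Amount: Yeast cell density of 5 × 10^6 cells/mL | Medium: Fresh YPD growth medium | Dosing: Single dose | Times: Static 4 h at 37 °C with compound, 1 h detection | Detection: AK luminescence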
HIV Env fusion: inhibitors of HIV-1 Env-driven cell-cell fusion, primary screen, HeLa-JRFL effector, CEM21 target cells, luciferase | inhibition, % at 12.3 µM | 360,000 compounds, 1.1% hits;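 active = mean replicate inhibition score of at least 50 and every replicate individually at or above 50; inconclusive = only one of the two criteria met; inactive = mean below 50 and not all replicates reaching 50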
CFTR F508del cor: F508del CFTR correction, initial screen, CFBE line, single point | CFBE cells, YFP halide quenching; stimulated with forskolin plus potentiator P3; % fluorescence drop versus neutral controls | activity (quench increase), % at 7.58 µM | 350,000 compounds, 0.36% hits | AID 720511, 2013;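 active = mean added fluorescence quench of at least 8% versus neutral control, with both replicates also reaching 8%; inconclusive = only one of the mean or replicate conditions met; inactive = mean below 8% and not both replicates reaching 8%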;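 also: cells transiently co-express mutant CFTR-F508del with the halide-sensitive YFP; corrector assay measuring rescue of mutant channel to the surface after 24 h compound exposure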
miR-122 sensor: miR-122 Renilla sensor signal increase in Huh7, primary screen, miR-122 inhibitor project, cell-based, single point, plate reader; AID 602342, 2012; 340,000 compounds, 0.3% hits; activation (reporter increase), % at 12.5 µM; Huh7 miR-122 Renilla luciferase sensor, 48 h; neutral wells = 0, positive control = 100;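 active = mean replicate activation score at least 90 and every replicate individually at or above 90; inconclusive = only one of the two criteria met; inactive = neither criterion met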;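 also: higher luciferase means less miR-122 activity so hits act as miR-122 inhibitors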
INS-1E GSIS act: GLuc luminescence reporter in INS-1E cells, primary screen for activators of glucose-dependent secretion of insulin; INS-1E GLuc reporter insulin secretion, 2-3 h; activation, % at 16.6 µM; 370,000 compounds, 0.61% hits; AID 743287, 2014;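 active = lowest replicate activation of at least 40%, so every replicate reaches that level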
Numbers stand for hits; – = inactive; ? = inconclusive; · = no result given; [ ] = dose if it differs, or a comment.

SMILES | rRNA inh HTS | Cneo AK release | HIV Env fusion | CFTR F508del cor | miR-122 sensor | INS-1E GSIS act
COc1ccc(NC(=O)Nc2ccc3c(c2)CC(=O)N([C@H](C)CO)C[C@H](C)[C@@H](CN(C)S(C)(=O)=O)O3)cc1 | – | – | – | – | – | –
COc1ccc(C(C)=O)cc1CC1(C)C(=O)Nc2ccc(-c3ccccc3OC)cc21 (centres undefined) | – | – | 70.3 | – | – | –
Cc1ccc(-c2ccc3c(c2)O[C@@H](CN(C)Cc2ccc(F)cc2)[C@H](C)CN([C@@H](C)CO)S3(=O)=O)cc1 | – | – | · | – | – | –
COc1ccc(S(=O)(=O)Nc2ccc3c(c2)C(=O)N([C@H](C)CO)C[C@@H](C)[C@@H](CN(C)C(=O)c2ccncc2)OCCCC[C@@H](C)O3)cc1 | – | – | – | – | – | –
COc1cc(/C=C2/SC(=S)N(C)C2=O)ccc1OC(=O)c1ccco1 | – | · | – | · | · | –
O=c1c(C=Nc2ccc(Oc3ccccc3)cc2)c[nH]n1-c1cccc(Cl)n1 | · | – | – | · | – | 107
O=C(CN1CCOCC1)NCC[C@@H]1CC[C@@H](NC(=O)Nc2ccc(Cl)cc2)[C@H](CO)O1 | – | – | – | – | · | –
CC(=O)c1ccc(Nc2c3c(nc4ccccc24)CCCC3)cc1 | -35 | · | – | – | · | –
COc1ccc(CNc2ncnc3cc(OC)c(OC)cc23)cc1OC | -17 | · | – | – | · | –
CC(C)NC(=O)Nc1ccc2c(c1)C(=O)N([C@@H](C)CO)C[C@@H](C)[C@@H](CN(C)C(=O)Nc1ccc(F)cc1)OCCCC[C@@H](C)O2 | – | – | 80.3[16.7 µM] | – | – | –
COCCNC(=O)C1CCN(C(=O)c2cc3sccc3n2Cc2ccc(F)cc2)CC1 | – | · | – | – | · | –
CO[C@H]1CN(C)C(=O)c2ccc(NC(=O)C3CCC3)cc2OC[C@@H](C)N(C(=O)NC(C)C)C[C@@H]1C | – | – | – | – | – | –
O=C(COc1ccc(Cl)cc1)Nc1nnc(-c2ccco2)o1 | -34.9 | · | – | – | · | –
FC(F)Sc1ccc(-n2cc(-c3ccccc3)[n+]3c2CCC3)cc1 | · | · | – | · | · | –
O=C(Nc1ccc2c(c1)[C@H]1C[C@H](CC(=O)N3CCOCC3)O[C@H](CO)[C@H]1O2)NC1CCCC1 | – | – | · | – | – | –
C[C@H]1CCCCO[C@H](CN(C)C(=O)NC2CCCCC2)[C@@H](C)CN([C@@H](C)CO)C(=O)c2cc(NC(=O)c3ccccc3)ccc2O1 | – | – | – | – | – | –
COc1cc(/C=C2/SC(=S)N(Cc3ccccc3)C2=O)ccc1OS(C)(=O)=O | – | – | – | – | – | –
Cc1ccc(/C=C2\SC(=S)N(CCCC(=O)Nc3ccc(O)cc3)C2=O)cc1 | – | – | 63.6 | – | – | –
O=S(=O)(N[C@H]1CC[C@@H](CCn2cc(-c3cccnc3)nn2)O[C@H]1CO)c1ccc(F)cc1 | – | – | – | – | · | –
CC(=O)Nc1ccc2c(c1)C(=O)N(C)[C@@H]1CC[C@H](CC(=O)NCCCN3CCOCC3)O[C@@H]1CO2 | – | – | – | – | – | –
O=C(C[C@H]1C[C@H]2c3cc(NC(=O)Cc4ccncc4)ccc3O[C@H]2[C@H](CO)O1)NCCN1CCCCC1 | – | – | – | – | – | –
O=C(Nc1ccc(Cl)cc1)Nc1cccc(C(=O)O)c1 | – | · | 71.3 | – | – | –
Nc1ncccc1OCc1ccc(Cl)c(Cl)c1 | -21.3 | – | – | – | – | ·
COc1cccc(C#Cc2cnc3c(c2)C(=O)N([C@@H](C)CO)C[C@H](C)[C@@H](CN(C)C(=O)C2CC2)O3)c1 | – | – | – | – | – | –
O=C(NC1CCCCC1)N[C@@H]1CC[C@@H](CCNS(=O)(=O)c2ccccc2)O[C@@H]1CO | – | – | – | – | · | –
SMILES | rRNA inh HTS | Cneo AK release | HIV Env fusion | CFTR F508del cor | miR-122 sensor | INS-1E GSIS act
Cn1cccc1/C=C1\SC(=Nc2ccccc2)NC1=O | – | – | – | 15 | – | –
Nc1[nH]c(C(=O)c2ccccc2)c(-c2c(F)cccc2F)c1C(=O)c1ccc(Cl)c(Cl)c1 | – | · | – | – | · | 177
Cc1cc(NC(=O)CSc2nc3sc4c(c3c(=O)n2C)CCCC4)no1 | · | – | – | · | – | 152
COc1ccc(C)cc1S(=O)(=O)NC1CCCCCC1 | – | – | – | – | 101 | –
Cc1ccc(S(=O)(=O)Nc2ccc3c(c2)C(=O)N([C@H](C)CO)C[C@@H](C)[C@@H](CN(C)C(=O)C2CCCCC2)OCCCC[C@@H](C)O3)cc1 | – | – | – | – | – | –
CNc1nc(Nc2ccc(Br)cc2)nc(N)c1[N+](=O)[O-] | · | · | – | · | · | 50
C/C=C/c1ccc([C@H]2[C@@H](CO)N(C(=O)CC)[C@@H]2CNC(=O)C2CC2)cc1 | – | 91 | · | – | – | –
COc1cccc2cc(/C(=N/O)c3ccc(Br)cc3)oc12 | – | · | – | – | · | –
CC/C(O)=C1\C(=O)CC(C)(C)CC1=Nc1ccccc1C | · | · | · | · | · | 73
CCc1ccc(/C=C2\SC(=S)N(CCCC(=O)Nc3ccccc3C(=O)O)C2=O)cc1 | – | – | – | – | · | –
CCOc1ccc(NC(=O)Nc2cccc(C(=O)O)c2)cc1 | – | · | 63.5 | – | – | –
COCCN=c1scc(C)n1/N=C/C1CC2C=CC1C2 (centres undefined) | – | · | 63.1 | – | · | –
O=C(/C=C/[C@H]1O[C@@H](n2cnc3c(NC(=O)c4ccccc4)ncnc32)[C@H](O)[C@@H]1O)NCc1cccc2ccccc12 | -29 | – | – | – | – | –
C[C@H]1CN([C@@H](C)CO)C(=O)c2cccc(NS(=O)(=O)c3ccc(F)cc3)c2O[C@H]1CN(C)C(=O)Nc1ccccc1 | – | – | – | – | – | –
COc1ccc(CNS(=O)(=O)c2ccc3c(c2)N(C(C)=O)CC(C)S3)cc1 (centres undefined) | – | – | – | – | – | –
CN(C)C(=O)C[C@@H]1CC[C@@H]2[C@@H](COc3ccc(NC(=O)Nc4cccc(Cl)c4)cc3C(=O)N2C)O1 | – | – | · | – | – | –
CCc1ccc(/C=C2/SC(=S)N(CCC(=O)NCCCN3CCOCC3)C2=O)cc1 | – | – | – | – | – | –
CCC(=O)N1[C@H](CN(C)C(C)=O)[C@@H](c2ccc(C3=CCCCC3)cc2)[C@@H]1CO | – | 111 | · | – | – | –
O=C1C(=Cc2ccncc2)CCCc2ccccc21 | – | – | – | – | – | ·
O=[N+]([O-])c1ccc(Cl)c(C2Nc3cccc4cccc(c34)N2)c1 | · | – | 57.6 | · | – | ·
N=c1c2c(-c3ccccc3)c(-c3ccccc3)n(Cc3ccco3)c2ncn1CCCn1ccnc1 | – | – | – | · | – | ·
CCC(=O)N1[C@H](CO)[C@H](c2ccc(-c3ccccc3)cc2)[C@H]1CNC(=O)C1CC1 | – | · | · | – | · | –
Cc1ccc(S(=O)(=O)Nc2ccc3c(c2)CC(=O)N([C@@H](C)CO)C[C@H](C)[C@@H](CN(C)Cc2ccc(-c4ccccc4)cc2)O3)cc1 | – | – | 75[16.7 µM] | – | – | –

Screening results from PubChem BioAssay.
